Counter-ions that a name gives are not always drawn.
Assays:
[1] = molecular target: T1, human estrogen sulfotransferase (SULT1E1) (Homo sapiens, UniProt P49888); experiment: Inhibition of SULT1E1-catalyzed sulfation of [3H]estradiol; type: biochemical; conditions: 7.0 nM estradiol
T1 sequence (P49888 1-294): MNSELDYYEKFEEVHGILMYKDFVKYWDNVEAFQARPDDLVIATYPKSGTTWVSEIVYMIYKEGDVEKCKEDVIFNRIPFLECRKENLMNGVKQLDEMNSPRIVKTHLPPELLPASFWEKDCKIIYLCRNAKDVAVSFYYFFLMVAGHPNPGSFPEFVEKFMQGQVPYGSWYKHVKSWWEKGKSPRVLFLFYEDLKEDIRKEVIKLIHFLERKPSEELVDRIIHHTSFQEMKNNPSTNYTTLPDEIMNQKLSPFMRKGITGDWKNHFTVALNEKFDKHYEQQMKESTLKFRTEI
In short: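 Purified recombinant human enzyme expressed in E. coli BL21(DE3). Test compound added in ethanol at 0.01–10,000 nM. Equilibrated 3 min at 37 °C, started with 3.0 ng enzyme, run 4 min. Stopped with Tris-HCl pH 8.7 plus chloroform. Aqueous [3H]estradiol-3-sulfate counted by scintillation. Triplicates. IC50 fitted from % of control rate.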

[2] = metabolite in human plasma; ref Quinete et al., 2017; cited from earlier work
[3] = circulating steroid in humans; ref White and Porterfield, 2013; cited from earlier work

Oc1ccc(-c2ccc(Cl)cc2)cc1 [4’-OH-PCB 3, 4-chloro-4’-hydroxybiphenyl]
fold higher IC50 value for SULT1E1 than 4-OH-PCB 11 and 4’-OH PCB 25 [1]: ~200 fold

Oc1ccc(-c2ccc(Cl)cc2Cl)cc1Cl [4’-OH-PCB 25, 2,3’,4-trichloro-4’-hydroxybiphenyl]
estimated half-life in human plasma [2]: 6.5 years

O=S(=O)(O)Oc1ccc(-c2ccc(Cl)cc2Cl)cc1Cl [4’-PCB 25 Sulfate, 2,3’,4-trichloro-4’-biphenylsulfate]
IC50 value for SULT1E1, fold greater than the estradiol concentration [1]: over 50 fold

C[C@]12CC[C@H](O)CC1=CC[C@@H]1[C@@H]2CC[C@]2(C)C(=O)CC[C@@H]12 [DHEA, dehydroepiandrosterone]
half-life [3]: 15 to 30 min

C[C@]12CC[C@H](OS(=O)(=O)O)CC1=CC[C@@H]1[C@@H]2CC[C@]2(C)C(=O)CC[C@@H]12 [DHEA-sulfate, dehydroepiandrosterone sulfate]
half-life [3]: 420 to 600 min

Reference: article PMC6078096 (Environmental toxicology and pharmacology, 2018)
